According to ChEMBL document CHEMBL1126270, “Synthesis of 3-[(2,3-dihydro-1,1,3-trioxo-1,2-benzisothiazol-2-yl)alkyl] 1,4-dihydropyridine-3,5-dicarboxylate derivatives as calcium channel modulators” (J Med Chem, 1992):

Columns and labels:
[1] = molecular target: T1, Voltage-dependent L-type calcium channel subunit alpha-1C (Oryctolagus cuniculus, UniProt P15381); experiment: Blockade of calcium-evoked contractions in depolarized aortic strips; assay type: functional, tissue-based, Aorta
[2] = organism: Oryctolagus cuniculus; experiment: Relative potency was evaluated. (relative potency = IC50 of compound / IC50 of nifedipine); assay type: functional
[3] = molecular target: T1, Voltage-dependent L-type calcium channel subunit alpha-1C; settings: rabbit, Aorta
[4] = organism: Oryctolagus cuniculus; experiment: Recovery of the initial contraction of rabbit aortic strips, blocked at 10e-7 M concentration.; settings: Aorta
[5] = organism: Oryctolagus cuniculus; experiment: Compound was evaluated for contraction on Electrically driven Rabbit left atria. at 10e-8 M; assay type: functional
[6] = tested on: Rattus norvegicus; experiment: Effect (iv, 100 ug/kg) on diastolic blood pressure in anesthetized normotensive rat; assay type: functional, Artery
How it was run: (§1)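 Male Wistar rats, 290 ± 30 g, pentobarbitone anesthesia (70 mg/kg ip), tracheal cannulation. Carotid arterial pressure recorded, dosing via femoral vein. Bolus iv of 0.1 mg/kg in PEG-400 (0.1 mL/kg); effects recorded continuously for 15 min; peak rise in mmHg above basal.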

[7] = organism: Oryctolagus cuniculus; experiment: Compound was evaluated for contraction on Electrically driven Rabbit left atria. at 10e-6 M; assay type: functional
[8] = organism: Rattus norvegicus; experiment: Compound evaluated for reducing diastolic blood pressure normotensive rats.; assay type: functional, Artery
[9] = organism: Oryctolagus cuniculus; experiment: Compound was evaluated for contraction on Electrically driven Rabbit left atria. at 10e-7 M; assay type: functional
[10] = tested on: Rattus norvegicus; experiment: Effect (iv, 100 ug/kg) on systolic blood pressure in anesthetized normotensive rat; assay type: functional, Artery; how it was run: as §1
[11] = organism: Oryctolagus cuniculus; experiment: Maximum contractile force in rabbit aorta strips; assay type: functional
How it was run: (§2)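 Rabbit aortic strips, after equilibration in Ca2+-free Krebs, switched to buffer with 10 mM K+. Repeated 1.5 mM Ca2+ pulses until reproducible. Increasing compound concentrations each given 10 min before a further 1.5 mM Ca2+ pulse. Maximum contractile force (mg) taken as vasoconstrictor effect; data as mean ± SEM at 10^-6 M.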

[12] = organism: Rattus norvegicus; experiment: Reducing systolic blood pressure in spontaneously hypertensive rats.; assay type: functional; settings: Artery
How it was run: (§3)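 Conscious SHR trained 2 weeks, warmed at 31 ± 1 °C for 2 h; tail plethysmography SBP, mean of five readings; only rats above 170 mmHg used. After 24 h fasting, 20 mg/kg by gavage in 20% PEG-400/0.5% methylcellulose (10 mL/kg); SBP change read 1 h post-dose, n = 12.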

[13] = organism: Oryctolagus cuniculus; experiment: Blockade of calcium-evoked contractions evaluated in depolarized rabbit aortic strips; assay type: functional; settings: Aorta
How it was run: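 Male New Zealand rabbit thoracic aorta, helicoidal strips, 2.5 g preload, Krebs–bicarbonate, 37 °C, 95% O2/5% CO2, pH 7.4. After 1 h equilibration, depolarized with 35 mM K+; 1.5 mM Ca2+ added 10 min later, repeated until reproducible. Compound at increasing concentrations from 20 min before and during Ca2+ addition; responses normalized to initial tension; IC50 by Finney method.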

[14] = organism: Rattus norvegicus; experiment: Duration of action in spontaneously hypertensive rats.; assay type: functional
How it was run: (§4)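 Anesthetized (pentobarbitone 70 mg/kg ip) Okamoto SHR, 290 ± 30 g; carotid pressure, femoral vein dosing. Cumulative increasing iv bolus doses of 1, 3, 6, 10, 20, 30 µg/kg in PEG-400 (0.1 mL/kg), each recorded 15 min; ED25 for lowering SBP and DBP and duration of hypotensive action estimated.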

[15] = tested on: Rattus norvegicus; experiment: Systolic blood pressure after administration of a single oral dose (20 mg/kg) in spontaneously hypertensive rats.; assay type: functional; how it was run: as §3
[16] = organism: Oryctolagus cuniculus; experiment: Relative potency evaluated (relative potency = IC50 of compound / IC50 of nifedipine) in rabbit; assay type: functional
[17] = organism: Oryctolagus cuniculus; experiment: Inhibition of electrically stimulated rabbit left atria contraction.; assay type: functional
How it was run: (§5)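 Rabbit left atria electrically driven (1 Hz, 10 ms, twice threshold voltage), equilibrated 1–1.5 h. Compounds added cumulatively (10^-10–10^-6 M), diluted from DMSO stocks into Krebs–Henseleit, final DMSO <0.1%. Isometric force recorded; IC50 from contractile force relative to initial control values, with 95% confidence limits.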

[18] = molecular target: T1, Voltage-dependent L-type calcium channel subunit alpha-1C; experiment: Selectivity index was measured as the IC50 needed to depress the heart beat divided by IC50 needed to block [Ca2+] contractions in rabbit aortic strips; assay type: functional, tissue-based, Aorta
[19] = organism: Rattus norvegicus; experiment: Compound evaluated for reducing diastolic blood pressure in spontaneously hypertensive rats.; assay type: functional; settings: Artery; how it was run: as §4
[20] = organism: Oryctolagus cuniculus; experiment: Inhibition of electrically stimulated rabbit left atria contraction; assay type: functional; how it was run: as §5
[21] = organism: Oryctolagus cuniculus; experiment: Compound was tested in vitro for its effect on maximum contractile force in rabbit aorta strips; assay type: functional; how it was run: as §2
[22] = organism: Rattus norvegicus; experiment: Compound evaluated for reducing diastolic blood pressure in normotensive rats.; assay type: functional, Artery
[23] = tested on: Rattus norvegicus; experiment: Systolic blood pressure after administration of a single oral dose (20 mg/kg); assay type: functional
How it was run: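 Conscious SHR trained for 2 weeks; systolic pressure by tail plethysmography after 2 h at 31 ± 1 °C, each reading the mean of five determinations. Only rats with basal >170 mmHg were used. After 24 h fasting, dosed by gavage in 20% PEG-400 in 0.5% aqueous methylcellulose (10 mL/kg). % change from basal at 1 h; mean ± SE, n = 12.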

[24] = organism: Rattus norvegicus; experiment: Compound evaluated for reducing diastolic blood pressure spontaneously hypertensive rats.; assay type: functional; settings: Artery
How it was run: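 Male SHR (Okamoto strain, 290 ± 30 g) under sodium pentobarbitone anaesthesia (70 mg/kg ip) with tracheal cannulation. Arterial pressure recorded from the left carotid artery. Bolus iv via right femoral vein in PEG-400 (0.1 mL/kg), cumulative doses of 1, 3, 6, 10, 20 and 30 μg/kg, each followed for 15 min. ED25 for lowering diastolic pressure estimated.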

T1 sequence (P15381 whole entry): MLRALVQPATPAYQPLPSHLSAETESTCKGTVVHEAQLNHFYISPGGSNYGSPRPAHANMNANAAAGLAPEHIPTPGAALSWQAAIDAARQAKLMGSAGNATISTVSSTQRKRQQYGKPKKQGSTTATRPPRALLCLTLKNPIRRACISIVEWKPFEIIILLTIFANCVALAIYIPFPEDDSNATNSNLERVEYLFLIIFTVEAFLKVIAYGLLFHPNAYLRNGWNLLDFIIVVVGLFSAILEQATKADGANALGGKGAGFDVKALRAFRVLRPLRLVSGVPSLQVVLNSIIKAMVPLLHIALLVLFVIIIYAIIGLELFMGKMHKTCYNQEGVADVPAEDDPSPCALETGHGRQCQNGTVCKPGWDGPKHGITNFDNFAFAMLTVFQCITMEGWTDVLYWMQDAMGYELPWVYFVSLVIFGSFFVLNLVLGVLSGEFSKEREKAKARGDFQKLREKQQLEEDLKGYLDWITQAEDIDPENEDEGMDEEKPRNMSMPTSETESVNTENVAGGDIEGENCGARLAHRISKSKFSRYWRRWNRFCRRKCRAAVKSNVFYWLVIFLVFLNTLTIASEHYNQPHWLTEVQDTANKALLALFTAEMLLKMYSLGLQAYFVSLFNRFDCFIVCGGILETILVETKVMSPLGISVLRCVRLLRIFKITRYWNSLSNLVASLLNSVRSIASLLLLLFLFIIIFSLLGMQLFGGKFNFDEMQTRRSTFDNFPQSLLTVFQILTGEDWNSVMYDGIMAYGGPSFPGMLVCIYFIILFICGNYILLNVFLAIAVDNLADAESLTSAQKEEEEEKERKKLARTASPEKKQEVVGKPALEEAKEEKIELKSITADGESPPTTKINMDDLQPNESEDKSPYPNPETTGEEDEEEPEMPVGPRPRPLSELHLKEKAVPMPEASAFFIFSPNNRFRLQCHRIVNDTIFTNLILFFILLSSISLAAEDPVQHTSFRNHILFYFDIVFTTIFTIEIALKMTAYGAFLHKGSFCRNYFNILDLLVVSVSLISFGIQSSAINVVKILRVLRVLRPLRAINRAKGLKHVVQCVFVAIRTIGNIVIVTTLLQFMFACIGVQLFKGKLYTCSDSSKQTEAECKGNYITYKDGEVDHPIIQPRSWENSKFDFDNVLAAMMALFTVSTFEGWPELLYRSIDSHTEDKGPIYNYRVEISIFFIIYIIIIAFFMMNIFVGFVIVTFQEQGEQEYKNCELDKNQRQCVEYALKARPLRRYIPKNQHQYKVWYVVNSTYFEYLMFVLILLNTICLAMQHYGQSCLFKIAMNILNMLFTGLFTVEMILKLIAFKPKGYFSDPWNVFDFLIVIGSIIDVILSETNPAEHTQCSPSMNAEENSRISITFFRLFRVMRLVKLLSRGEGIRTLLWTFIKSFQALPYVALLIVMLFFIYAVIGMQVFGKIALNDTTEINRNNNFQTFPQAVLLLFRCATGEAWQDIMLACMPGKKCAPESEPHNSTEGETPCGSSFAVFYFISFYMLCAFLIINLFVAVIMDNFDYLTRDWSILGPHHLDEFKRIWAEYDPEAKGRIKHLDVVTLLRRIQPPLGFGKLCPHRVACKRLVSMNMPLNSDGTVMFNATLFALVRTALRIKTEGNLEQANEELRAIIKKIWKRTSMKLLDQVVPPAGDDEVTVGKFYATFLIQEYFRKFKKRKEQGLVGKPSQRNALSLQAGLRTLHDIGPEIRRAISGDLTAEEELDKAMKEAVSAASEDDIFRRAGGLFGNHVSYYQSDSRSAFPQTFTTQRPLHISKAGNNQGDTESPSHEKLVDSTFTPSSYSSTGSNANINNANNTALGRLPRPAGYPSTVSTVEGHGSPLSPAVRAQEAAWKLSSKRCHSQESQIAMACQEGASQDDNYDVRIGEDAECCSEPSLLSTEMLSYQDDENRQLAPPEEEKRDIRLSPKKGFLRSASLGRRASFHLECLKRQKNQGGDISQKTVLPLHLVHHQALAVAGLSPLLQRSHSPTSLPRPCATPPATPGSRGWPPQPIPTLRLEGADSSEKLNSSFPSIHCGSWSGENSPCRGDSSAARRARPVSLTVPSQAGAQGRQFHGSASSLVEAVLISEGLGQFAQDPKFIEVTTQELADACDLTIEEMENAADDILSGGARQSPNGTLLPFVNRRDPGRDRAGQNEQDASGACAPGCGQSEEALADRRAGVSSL

Work on `CC1=NC(C)=C(C(=O)OCN2C(=O)c3ccccc3S2(=O)=O)C(c2cccc([N+](=O)[O-])c2)/C1=C(\O)OCC1CCCO1` (stereo unspecified) yielded an IC50 [1] of 25.1 nM, a Relative potency [2] of 0.1 and a T1/2 [3] of 9.6 min. The Recovery [4] was 27.2%.

`COC(=O)C1=C(C)NC(C)=C([N+](=O)[O-])C1c1ccccc1C(F)(F)F` (stereo unspecified) was tested, and the Contraction [5] was 97.8%, the DBP [6] was 53.3 and the Contraction [7] was 471.4%. For the same compound, the DBP change [8] was 53.3%, the Contraction [9] was 232.2% and the SBP [10] was 100. For the same compound, the Max contractile force [11] was 2570 mg.

`CC1=NC(C)=C(C(=O)OCCN2C(=O)c3ccccc3S2(=O)=O)C(c2ccccc2C(F)(F)F)/C1=C(\O)OC(C)C` (stereo unspecified) was tested, and the ED25 [12] was 0.009 mg/kg, the IC50 [13] was 1 nM and the Duration [14] was >15 min. It also gave an SBP change [15] of 37%, a Relative potency [16] of 2.5 and an IC50 [17] of 102 nM. The Selectivity index [18] was 103, the ED25 [19] was 8 µg/kg and the Recovery [4] was 0.5%.

Work on `CC1=NC(C)=C(C(=O)OCCN2C(=O)c3ccccc3S2(=O)=O)C(c2cccc([N+](=O)[O-])c2)/C1=C(\O)OC(C)(C)C` (stereo unspecified) yielded an IC50 [13] of 1.6 nM, an SBP change [15] of 25% and a Relative potency [16] of 1.8. For the same compound, the IC50 [20] was 115 nM, the Selectivity index [18] was 72 and the Recovery [4] was 0%.

`CC1=NC(C)=C(C(=O)OCCN2C(=O)c3ccccc3S2(=O)=O)C(c2cccc([N+](=O)[O-])c2)/C1=C(\O)OCC1CCCCO1` (stereo unspecified) was tested, and the Contraction [5] was 114%, the Max contractile activity [21] was 1940 mg and the IC50 [13] was > 1000 nM. The DBP [6] was 40, the DBP change [22] was 40% and the Contraction [7] was 141.2%. The Contraction [9] was 129.6%, the SBP [10] was 58.1 and the Max contractile force [11] was 1940 mg.

For `COC(=O)C1=C(C)NC(C)=C(C(=O)OC)C1c1ccccc1[N+](=O)[O-]` [NIFEDIPINE], the ED25 [12] was 0.033 mg/kg, the Duration [14] was 3 min and the SBP change [23] was 35%. For the same compound, the ED25 [24] was 0.031 mg/kg, the IC50 [17] was 113 nM and the Recovery [4] was 71.6%.

`CC1=NC(C)=C(C(=O)OCN2C(=O)c3ccccc3S2(=O)=O)C(c2ccccc2[N+](=O)[O-])/C1=C(\O)OCC1CCCO1` (stereo unspecified) gave an IC50 [1] of 38 nM, a Relative potency [2] of 0.1 and an IC50 [17] of 286 nM. For the same compound, the T1/2 [3] was 8.7 min and the Recovery [4] was 44.5%.
